{"source": "the EternaBench riboswitch data", "key": {"[1]": {"test_system": "MS2 coat protein", "test": "apparent Kd, MS2 coat protein; higher = weaker binding; RNA-MaP array; theophylline 2 mM where present", "outline": "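In 100 mM Tris-HCl pH 7.5, 80 mM KCl, 4 mM MgCl2, BSA, DTT, yeast tRNA and Tween-20, SNAP-549-labelled MS2 coat protein was titrated from 0.7 or 1.5 nM, doubling to 3 µM, over designs transcribed by stalled E. coli RNA polymerase on Illumina sequencing-chip clusters. This was done first without ligand, then with ligand held constant. After green signal was normalised to red-channel RNA signal and control-cluster median Fmax, the apparent Kd was taken as the median of filtered per-cluster binding-curve fits.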"}, "[2]": {"test_system": "MS2 coat protein", "test": "apparent Kd, MS2 coat protein; higher = weaker binding; RNA-MaP array", "outline": "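Sequenced DNA templates on an Illumina sequencing chip were transcribed into the designed RNAs. These were incubated at room temperature in Tris-HCl pH 7.5 buffer containing KCl, MgCl2, BSA, DTT, tRNA and Tween20 with fluorescently labeled MS2 coat protein at 1.5 nM to 3 μM, with or without input ligand. Apparent Kd is the median of binding-curve fits per cluster, and designs with fewer than 10 clusters measured were excluded.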"}, "[3]": {"conditions": "designed as: ON switch for theophylline, no ligand"}, "[4]": {"conditions": "ligand present: theophylline, designed as: ON switch for theophylline"}, "[5]": {"conditions": "designed as: OFF switch for theophylline, no ligand"}, "[6]": {"conditions": "ligand present: theophylline, designed as: OFF switch for theophylline"}, "[7]": {"conditions": "designed as: OFF switch for flavin mononucleotide, no ligand"}, "[8]": {"conditions": "ligand present: flavin mononucleotide, designed as: OFF switch for flavin mononucleotide"}, "[9]": {"conditions": "designed as: ON switch for flavin mononucleotide, no ligand"}, "[10]": {"conditions": "ligand present: flavin mononucleotide, designed as: ON switch for flavin mononucleotide"}}}
{"sequence": "UUAAAUGUGACGGAUACCAGCGUGUUGUAGAACAUGAGGAUCACCCAUGUAGUGAUCGAGCGCCCUUGGCAGCUGGUAUGUUUGA", "values": [{"measurement": "apparent Kd", "setting": "[1]; [3]", "result": 0.18, "unit": "µM"}, {"measurement": "apparent Kd", "setting": "[1]; [4]", "result": 0.532, "unit": "µM"}]}
{"sequence": "CUCGAGUUAUGAGAUACCAGACUAUAGUUUACAUGAGGAUCACCCAUGUUAUGGGUGGUGGUCCCUUGGCAGCUCAUAUGUUUAA", "values": [{"measurement": "apparent Kd", "setting": "[1]; [5]", "result": 0.0601, "unit": "µM"}, {"measurement": "apparent Kd", "setting": "[1]; [6]", "result": 0.284, "unit": "µM"}]}
{"sequence": "GGAAGCAGGACUGAUACCAGUCCAGCGAAUCAUACGACGCAACAUGAGGAUCACCCAUGUGACCCUUGGCAGCAGACUGCUACCG", "values": [{"measurement": "apparent Kd", "setting": "[1]; [3]", "result": 0.0315, "unit": "µM"}, {"measurement": "apparent Kd", "setting": "[1]; [4]", "result": 0.0137, "unit": "µM"}]}
{"sequence": "AUGUCGUUGAAUAUAGCGGCUUGGAGUGAUACCAGCAUGAUCCAAUGCCCUUGGCAGCAUAACAUGAGGAUCACCCAUGUUCCAG", "values": [{"measurement": "apparent Kd", "setting": "[1]; [3]", "result": 0.0576, "unit": "µM"}, {"measurement": "apparent Kd", "setting": "[1]; [4]", "result": 0.0746, "unit": "µM"}]}
{"sequence": "AUCUCAUAGAGUGAUACCAGACUACAUGAGGAUCACCCAUGUUACAUUUAAAUAUCAUUUGUCCCUUGGCAGCACAUGAAGUACA", "values": [{"measurement": "apparent Kd", "setting": "[1]; [5]", "result": 0.028, "unit": "µM"}, {"measurement": "apparent Kd", "setting": "[1]; [6]", "result": 0.018, "unit": "µM"}]}
{"sequence": "UCGCACAUGAGGAUCACCCAUGUACUAGAUACCAGUGACGCGGUGCACCCUUGGCAGCUGGUGCUGAGUGAUGGUUCCCUCGGCA", "values": [{"measurement": "apparent Kd", "setting": "[1]; [5]", "result": 0.119, "unit": "µM"}, {"measurement": "apparent Kd", "setting": "[1]; [6]", "result": 0.143, "unit": "µM"}]}
{"sequence": "AGUGUUAUAACUGAUACCAGACUCUCAUGUUUACAUGAGGAUCACCCAUGUUAUUUCUUUGUCCCUUGGCAGCAGAAUUUACACA", "values": [{"measurement": "apparent Kd", "setting": "[1]; [3]", "result": 0.317, "unit": "µM"}, {"measurement": "apparent Kd", "setting": "[1]; [4]", "result": 0.0493, "unit": "µM"}]}
{"sequence": "GAGACAUGAGGAUCACCCAUGUUAGAUGAUACCAGUUAGAGAAGGAGCCCUUGGCAGCGUAAAUCUAGAGCCUAUGACGACAUGU", "values": [{"measurement": "apparent Kd", "setting": "[1]; [3]", "result": 0.0134, "unit": "µM"}, {"measurement": "apparent Kd", "setting": "[1]; [4]", "result": 0.0142, "unit": "µM"}]}
{"sequence": "GGUGAUCCGUAUCACCGGAUCAUCGGUGAUACCAGCAUCGAAAGAUGCCCUUGGCAGCACCAACAUGAGGAUCACCCAUGUAAUA", "values": [{"measurement": "apparent Kd", "setting": "[1]; [3]", "result": 0.12, "unit": "µM"}, {"measurement": "apparent Kd", "setting": "[1]; [4]", "result": 0.0259, "unit": "µM"}]}
{"sequence": "GCAUUAACAAAGGAUAUGCAUUUCGUCAAUGUAGCAGAAGGUUGUACAUGAGGAUCACCCAUGUGUGAUCGAAC", "values": [{"measurement": "apparent Kd", "setting": "[2]; [7]", "result": 0.026, "unit": "µM"}, {"measurement": "apparent Kd", "setting": "[2]; [8]", "result": 0.0566, "unit": "µM"}]}
{"sequence": "GCAUAGUAAAAUGAUACCAGAGUCAAAACAGACAUGAGGAUCACCCAUGUGCAUAUACAACUCCCUUGGCAGCAUUAAAACGGGA", "values": [{"measurement": "apparent Kd", "setting": "[2]; [3]", "result": 0.0171, "unit": "µM"}, {"measurement": "apparent Kd", "setting": "[2]; [4]", "result": 0.013, "unit": "µM"}]}
{"sequence": "AAAGAACAAGGAUAUACAUGAGGAUCACCCAUGUCACAGAUAGUAGAACCACAAGCAUGUAGAAGGUGAGUCUA", "values": [{"measurement": "apparent Kd", "setting": "[2]; [7]", "result": 0.0115, "unit": "µM"}, {"measurement": "apparent Kd", "setting": "[2]; [8]", "result": 0.00961, "unit": "µM"}]}
{"sequence": "GCCAAGCAGGGAGGAUAUACAGGCAAUAAGUGAUUAGAAGAACAAAACAUGAGGAUCACCCAUGUGAAGAAGGCCCAUUCGGAA", "values": [{"measurement": "apparent Kd", "setting": "[2]; [7]", "result": 0.0121, "unit": "µM"}, {"measurement": "apparent Kd", "setting": "[2]; [8]", "result": 0.0109, "unit": "µM"}]}
{"sequence": "GAUCUCCGCGAGAAGGCUGAGCGGUCACUAGCCAGAGGAUAUCGUCACGCGCAGGGAAAACAUGAGGAUCACCCAUGUGUAAGU", "values": [{"measurement": "apparent Kd", "setting": "[2]; [7]", "result": 0.0107, "unit": "µM"}, {"measurement": "apparent Kd", "setting": "[2]; [8]", "result": 0.0106, "unit": "µM"}]}
{"sequence": "AAAGGUUGAGGAUAUCAUCCUCCAAACAUGAGGAUCACCCAUGUUGAUCUUCACGUACGAUGAGAAGGCAACACCU", "values": [{"measurement": "apparent Kd", "setting": "[2]; [7]", "result": 0.585, "unit": "µM"}, {"measurement": "apparent Kd", "setting": "[2]; [8]", "result": 0.683, "unit": "µM"}]}
{"sequence": "AGCCCACAUGAGGAUCACCCAUGUACUUGGUCCUCAGGAUAUCUAGUUCCAUAUUACAAAAGAGAAGGGAGGAUUG", "values": [{"measurement": "apparent Kd", "setting": "[2]; [9]", "result": 0.11, "unit": "µM"}, {"measurement": "apparent Kd", "setting": "[2]; [10]", "result": 0.0146, "unit": "µM"}]}
{"sequence": "UGAAUACAUGAGGAUCACCCAUGUUACGACCUCACAGGAUAUCAGAUAAAGGCUCUCAUCUGAGAAGGGUGGCUCC", "values": [{"measurement": "apparent Kd", "setting": "[2]; [9]", "result": 0.0633, "unit": "µM"}, {"measurement": "apparent Kd", "setting": "[2]; [10]", "result": 0.0388, "unit": "µM"}]}
{"sequence": "UUACACAUGAGGAUCACCCAUGUCUGGGAGCGAGGACCGGUACGGCCGCCACUCGAAUUGUCAGGGCUAUGCCGGACGAUGCAUC", "values": [{"measurement": "apparent Kd", "setting": "[2]; designed as: ON switch for tryptophan, no ligand", "result": 0.0171, "unit": "µM"}, {"measurement": "apparent Kd", "setting": "[2]; ligand present: tryptophan, designed as: ON switch for tryptophan", "result": 0.0211, "unit": "µM"}]}
{"sequence": "GACGAACAUGAGGAUCACCCAUGUUAACCGAUCACCACGUUCAGAAGGAGGGACAUAACGAGCACCUAGGAUAUGACCAAACAC", "values": [{"measurement": "apparent Kd", "setting": "[2]; [9]", "result": 0.0242, "unit": "µM"}, {"measurement": "apparent Kd", "setting": "[2]; [10]", "result": 0.0141, "unit": "µM"}]}
{"sequence": "AUUGAACGUGCAGGAUAUCAAAACCGGAAUCGUUGAGAAGGGCAGUAAUCGGAGAGCACAUGAGGAUCACCCAUGUUCAAUCGA", "values": [{"measurement": "apparent Kd", "setting": "[2]; [9]", "result": 0.0159, "unit": "µM"}, {"measurement": "apparent Kd", "setting": "[2]; [10]", "result": 0.00932, "unit": "µM"}]}
{"sequence": "AUGAGAUGAGGAUAUACUGGGUCCGCAUUAGAAACUUAUCAACAUGAGGAUCACCCAUGUAGAAGGCAUGUGAG", "values": [{"measurement": "apparent Kd", "setting": "[2]; [7]", "result": 0.0254, "unit": "µM"}, {"measurement": "apparent Kd", "setting": "[2]; [8]", "result": 0.0833, "unit": "µM"}]}
{"sequence": "GUAGAGUCAGGAUAUGUCAACUGCUCUGUAAAGCUUGGUCGACAGAAGGGACAUGAGGAUCACCCAUGUGAAGG", "values": [{"measurement": "apparent Kd", "setting": "[2]; [7]", "result": 0.0341, "unit": "µM"}, {"measurement": "apparent Kd", "setting": "[2]; [8]", "result": 0.0565, "unit": "µM"}]}
{"sequence": "ACCUUACAUGAGGAUCACCCAUGUCGUGAUACCAGAAACCACGUAUUCCCUUGGCAGCACACCCGUGAUGAGAUUGUCGGUUUUG", "values": [{"measurement": "apparent Kd", "setting": "[2]; [3]", "result": 0.0574, "unit": "µM"}, {"measurement": "apparent Kd", "setting": "[2]; [4]", "result": 0.088, "unit": "µM"}]}
{"sequence": "GUCUGGAUGUAGGAUAUGUGUCCGUGCUAGGGUACAGAAGGACAGACAUGAGGAUCACCCAUGUGGAUCAACCG", "values": [{"measurement": "apparent Kd", "setting": "[2]; [7]", "result": 0.0226, "unit": "µM"}, {"measurement": "apparent Kd", "setting": "[2]; [8]", "result": 0.0382, "unit": "µM"}]}
{"sequence": "CGAACUAGCUAGAAGGAACAGGCGACUAAAGUGUUAGGAUAUAGGCGUAUGUGCAGACAUGAGGAUCACCCAUGUGUCGAAUUU", "values": [{"measurement": "apparent Kd", "setting": "[2]; [7]", "result": 0.0178, "unit": "µM"}, {"measurement": "apparent Kd", "setting": "[2]; [8]", "result": 0.0147, "unit": "µM"}]}
